# pEC50: −log10 of the molar value. Active and inactive are the calls of the source. No cut-off for these calls is given here.
# Tests used:
# [1] = Drug uptake in diet-induced obese C57Bl/6 mouse liver at 0.1 mg/kg, po qd for 4 weeks measured 6 hrs post last dose; format: ADME, organism-based; conditions: read-out: Drug uptake
# Summary of the method: (§1)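 Male DIO mice dosed orally for 4 weeks. Sacrificed 6 h after the last dose. Compound measured in serum (ng/mL) and liver (ng/g), and the liver:serum ratio calculated.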
# [2] = Oral bioavailability in Sprague-Dawley rat at 3 mg/kg; format: ADME, organism-based; conditions: in vivo
# Summary of the method: (§2)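 Single dose to fasted male Sprague Dawley rats, IV at 1 mg/kg or oral at 3 mg/kg. Plasma levels followed to derive AUC0-24hr, Cmax, half-life, Vdss and oral bioavailability.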
# Mus musculus [3] = assay: Reduction in total liver ceramide level in diet-induced obese C57BL6 mouse at 1 to 60 mg/kg administered daily through oral gavage for 28 days measured 6 hrs post last dose relative to lean control; format: functional, organism-based
# Summary of the method: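 Liver total ceramide levels measured in DIO mice after 4 weeks of oral dosing.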
# [4] = biological target: T1, Serine palmitoyltransferase 1 (Homo sapiens) (UniProt O15269); assay: (§3) Inhibition of SPT1 in human MCF7 cells assessed as suppression of 14C-serine incorporation into ceramide incubated for 2 hrs in presence of 4-HPR; format: cell-based
# T1 sequence (whole entry): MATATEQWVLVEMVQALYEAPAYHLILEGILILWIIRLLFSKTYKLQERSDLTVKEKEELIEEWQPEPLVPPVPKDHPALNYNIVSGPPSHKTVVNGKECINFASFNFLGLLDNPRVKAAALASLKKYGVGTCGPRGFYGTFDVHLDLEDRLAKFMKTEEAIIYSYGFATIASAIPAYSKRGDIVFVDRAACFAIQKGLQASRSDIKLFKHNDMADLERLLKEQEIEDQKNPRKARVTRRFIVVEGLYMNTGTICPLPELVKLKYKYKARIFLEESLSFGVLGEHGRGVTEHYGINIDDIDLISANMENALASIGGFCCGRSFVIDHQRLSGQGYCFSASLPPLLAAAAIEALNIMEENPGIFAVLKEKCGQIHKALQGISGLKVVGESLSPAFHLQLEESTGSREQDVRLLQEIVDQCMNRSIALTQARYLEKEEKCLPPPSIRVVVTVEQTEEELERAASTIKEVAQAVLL
# Summary of the method: (§4)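 Human MCF-7 cells incubated 2 h with a range of compound concentrations or DMSO control media. Medium contained 14C-serine plus 25 uM 4-HPR to activate SPT. 14C-serine-labeled ceramide products quantified to give EC50.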
# [5] = biological target: T2, Serine palmitoyltransferase 1 (Homo sapiens, UniProt O15269); assay: as §3; format: cell-based; summary of the method: as §4
# T2 sequence (O15269 whole entry): T1 sequence (whole entry)
# [6] = Fraction unbound in rat; format: ADME
# [7] = AUC (0 to 24 hrs) in Sprague-Dawley rat at 1 mg/kg, iv; format: ADME, organism-based; set-up: time < 24 hr, dose 1 mg/kg, route intravenous; conditions: in vivo; summary of the method: as §2
# [8] = Drug uptake in diet-induced obese C57Bl/6 mouse liver at 3 mg/kg, po qd for 4 weeks measured 6 hrs post last dose; format: ADME, organism-based; conditions: read-out: Drug uptake; summary of the method: as §1
# [9] = Toxicity in rat assessed as induction of gastric enteropathy during 14 days toxicology study; conditions: in vivo, 336 h
# Rattus norvegicus [10] = assay: Increase in HDL level in cholic acid/cholesterol-fed Sprague-Dawley rat model of dyslipidemia administered bid through oral gavage measured after 1 week by FPLC analysis relative to vehicle-treated control; format: functional, organism-based
# Summary of the method: (§5)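 Sprague Dawley rats fed a cholic acid/cholesterol diet for 14 days, then dosed orally BID for 7 days at five dose levels, n=6. Serum ceramides and VLDL and HDL cholesterol compared with vehicle (dose 0). Mean ± SEM; Dunnett's test, p<0.05.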
# [11] = Ratio of drug uptake in diet-induced obese C57Bl/6 mouse liver to serum at 10 mg/kg, po qd for 4 weeks measured 6 hrs post last dose; format: ADME, organism-based; summary of the method: as §1
# [12] = Drug uptake in diet-induced obese C57Bl/6 mouse serum at 3 mg/kg, po qd for 4 weeks measured 6 hrs post last dose; format: ADME, organism-based; conditions: read-out: Drug uptake; summary of the method: as §1
# Mus musculus [13] = assay: Reduction in blood glucose in diet-induced obese C57BL6 mouse at 25 mg/kg, po qd for 4 weeks by oral glucose tolerance test relative to lean control; format: functional, organism-based
# Summary of the method: (§6)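 After 4 weeks of oral dosing, DIO mice underwent an oral glucose tolerance test. Insulin and glucose AUC compared with lean mice; trend assessed by ANOVA trend analysis.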
# [14] = Drug uptake in diet-induced obese C57Bl/6 mouse serum at 10 mg/kg, po qd for 4 weeks measured 6 hrs post last dose; format: ADME, organism-based; conditions: read-out: Drug uptake; summary of the method: as §1
# [15] = Drug uptake in diet-induced obese C57Bl/6 mouse serum at 25 mg/kg, po qd for 4 weeks measured 6 hrs post last dose; format: ADME, organism-based; conditions: read-out: Drug uptake; summary of the method: as §1
# [16] = Toxicity in diet-induced obese C57Bl/6 mouse assessed as decrease in food intake at 25 mg/kg, po qd for 4 weeks; format: organism-based; conditions: in vivo, 672 h
# Summary of the method: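 Food intake monitored in DIO mice during 4 weeks of daily oral dosing.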
# [17] = Drug uptake in diet-induced obese C57Bl/6 mouse serum at 0.1 mg/kg, po qd for 4 weeks measured 6 hrs post last dose; format: ADME, organism-based; conditions: read-out: Drug uptake; summary of the method: as §1
# Mus musculus [18] = assay: Reduction in total plasma ceramide level in diet-induced obese C57BL6 mouse administered daily through oral gavage for 28 days measured 2 hrs post last dose relative to lean control; format: functional, organism-based
# Summary of the method: (§7)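 DIO mice dosed orally for 28 days, with myriocin as positive control and lean mice as reference. Total and C18:0 plasma ceramides measured 2 h after the final dose.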
# Mus musculus [19] = assay: Reduction in serum insulin in diet-induced obese C57BL6 mouse at 25 mg/kg, po qd for 4 weeks by oral glucose tolerance test relative to lean control; format: functional, organism-based; summary of the method: as §6
# [20] = Volume of distribution at steady state in Sprague-Dawley rat at 3 mg/kg,po; format: ADME, organism-based; conditions: in vivo
# Summary of the method: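 Male Sprague Dawley rats, fasted, single oral dose of 3 mg/kg. A parallel arm received 1 mg/kg IV. Plasma was sampled for pharmacokinetics over 0-24 hr. Steady-state volume of distribution is reported […], in mL/kg.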
# [21] = Half life in Sprague-Dawley rat at 1 mg/kg, iv; format: ADME, organism-based; conditions: in vivo; summary of the method: as §2
# Rattus norvegicus [22] = assay: Reduction in total plasma ceramide level in cholic acid/cholesterol-fed Sprague-Dawley rat model of dyslipidemia at 10 to 60 mg/kg administered bid through oral gavage measured after 1 week by FPLC analysis relative to vehicle-treated control; format: functional, organism-based; summary of the method: as §5
# Mus musculus [23] = assay: Reduction in plasma C18:0 ceramide level in diet-induced obese C57BL6 mouse at 1 to 60 mg/kg administered daily through oral gavage for 28 days measured 2 hrs post last dose relative to lean control; format: functional, organism-based; summary of the method: as §7
# [24] = Cmax in Sprague-Dawley rat at 3 mg/kg,po; format: ADME, organism-based; set-up: dose 3 mg/kg, route oral; conditions: in vivo; summary of the method: as §2
# [25] = Ratio of drug uptake in diet-induced obese C57Bl/6 mouse liver to serum at 0.1 mg/kg, po qd for 4 weeks measured 6 hrs post last dose; format: ADME, organism-based; conditions: other tissue; summary of the method: as §1
# [26] = Drug uptake in diet-induced obese C57Bl/6 mouse serum at 1 mg/kg, po qd for 4 weeks measured 6 hrs post last dose; format: ADME, organism-based; conditions: read-out: Drug uptake; summary of the method: as §1
# [27] = Half life in Sprague-Dawley rat at 3 mg/kg,po; format: ADME, organism-based; conditions: in vivo; summary of the method: as §2
# Rattus norvegicus [28] = assay: Reduction in vLDL level in cholic acid/cholesterol-fed Sprague-Dawley rat model of dyslipidemia at 1 to 60 mg/kg administered bid through oral gavage measured after 1 week by FPLC analysis relative to vehicle-treated control; format: functional, organism-based; summary of the method: as §5
# [29] = Volume of distribution at steady state in Sprague-Dawley rat at 1 mg/kg, iv; format: ADME, organism-based; conditions: in vivo, read-out: Vdss; summary of the method: as §2
# [30] = AUC (0 to 24 hrs) in Sprague-Dawley rat at 3 mg/kg,po; format: ADME, organism-based; set-up: time < 24 hr, dose 3 mg/kg, route oral; conditions: in vivo; summary of the method: as §2
# [31] = Drug uptake in diet-induced obese C57Bl/6 mouse liver at 10 mg/kg, po qd for 4 weeks measured 6 hrs post last dose; format: ADME, organism-based; conditions: read-out: Drug uptake; summary of the method: as §1
structure (smiles),measurement,setting,value
CCCCCCC(=O)N1CCc2c(c(-c3ccc(C(C)(C)C(=O)O)cc3)nn2C)C1,concentration at 6 h,[1],26500 ng/g
same,bioavailability,[2],33%
same,Activity,Mus musculus [3],Active
same,inhibition,[4],Dose-dependent effect
same,pEC50,[5],5.37
same,fraction unbound,[6],0.02
same,AUC(0-t) at 24 h,[7],190 ng·h/mL
same,concentration at 6 h,[8],83800 ng/g
same,Activity,[9],Toxic
same,Activity,Rattus norvegicus [10],Dose-dependent effect
same,Kp at 6 h,[11],152
same,concentration at 6 h,[12],665 ng/mL
same,Activity,Mus musculus [13],Active
same,concentration at 6 h,[14],855 ng/mL
same,concentration at 6 h,[15],1210 ng/mL
same,Activity,[16],Toxic
same,concentration at 6 h,[17],5 ng/mL
same,Activity,Mus musculus [18],Dose-dependent effect
same,Activity,Mus musculus [19],Active
same,Vdss,[20],126 L/kg
same,half-life,[21],5.17 h
same,Activity,Rattus norvegicus [22],Active
same,Activity,Mus musculus [23],Active
same,Cmax,[24],16.3 ng/mL
same,Ratio,[25],5292
same,concentration at 6 h,[26],141 ng/mL
same,half-life,[27],7.65 h
same,Activity,Rattus norvegicus [28],inactive
same,Vd,[29],8.33 L/kg
same,AUC(0-t) at 24 h,[30],155 ng·h/mL
same,concentration at 6 h,[31],130000 ng/g

# Reference: ChEMBL document CHEMBL4477201, “Imidazopyridine and Pyrazolopiperidine Derivatives as Novel Inhibitors of Serine Palmitoyl Transferase” (J Med Chem, 2016)
